ChEMBL document CHEMBL1150133, “New saponins from the starfish Certonardoa semiregularis” (J Nat Prod, 2002)
Values after ≈ are worked out from the molar mass of the structure shown.

Columns and labels:
[1] = Cytotoxicity against human MT4 cells after 5 days by MTT assay; type: cell-based
Procedure, shortened: (§1)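 MT-4 cells (RPMI 1640/10% FBS), HIV-infected or mock-infected, were plated with 2× concentrated test samples and kept 5 days at 37 °C. Cells were inspected microscopically, then MTT was added for 1 h, dissolved in acidified 2-propanol, and read at 540 nm (690 nm reference). EC50 (50% protection) came from infected wells and CC50 (50% viability loss) from mock-infected wells.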

[2] = system: Human immunodeficiency virus 1; assay: Antiviral activity against HIV1 3B infected in human MT4 cells assessed as inhibition of virus-induced cytopathic effect after 5 days by MTT assay; type: functional, organism-based; conditions: Human immunodeficiency virus 1, 3B, MT4, 120 h; procedure, shortened: as §1
[3] = system: Human immunodeficiency virus 2; assay: Antiviral activity against HIV2 ROD infected in human MT4 cells assessed as inhibition of virus-induced cytopathic effect after 5 days by MTT assay; type: functional, organism-based; conditions: Human immunodeficiency virus 2, ROD, MT4, 120 h; procedure, shortened: as §1
[4] = Cytotoxicity against african green monkey Vero cells after 3 days by MTT assay; type: cell-based; conditions: chlorocebus sabaeus
Procedure, shortened: (§2)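 Confluent Vero cells were infected at 100 CCID50 per well, or mock-infected, with 1 h adsorption at 37 °C. Compound in DMEM/2% FBS was added in duplicate per concentration, followed by 3 days at 37 °C. Viability was read by MTT, and EC50 for CPE inhibition and CC50 for cytocidal effect were calculated.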

[5] = system: Human alphaherpesvirus 1; assay: Antiviral activity against HSV1 F infected in african green monkey Vero cells assessed as inhibition of virus-induced cytopathic effect after 3 days by MTT assay; type: functional, organism-based; conditions: Human alphaherpesvirus 1, F, 72 h; procedure, shortened: as §2
[6] = system: Human alphaherpesvirus 2; assay: Antiviral activity against HSV2 MS infected in african green monkey Vero cells assessed as inhibition of virus-induced cytopathic effect after 3 days by MTT assay; type: functional, organism-based; conditions: Human alphaherpesvirus 2, MS, 72 h; procedure, shortened: as §2
[7] = Cytotoxicity against human HeLa cells after 2 days by MTT assay; type: cell-based
Procedure, shortened: (§3)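 In HeLa cells, virus-induced CPE inhibition was run with infected or mock-infected wells, 30 min virus adsorption, and compound in DMEM/2% FBS in duplicate per concentration. After 2 days at 37 °C, MTT read-out gave EC50 from infected wells and CC50 from mock-infected wells.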

[8] = system: Coxsackievirus B3; assay: Antiviral activity against Coxsackievirus B3 Nancy infected in human HeLa assessed as inhibition of virus-induced cytopathic effect after 2 days by MTT assay; type: functional, organism-based; conditions: Enterovirus B, 48 h; procedure, shortened: as §3
[9] = system: Encephalomyocarditis virus; assay: Antiviral activity against Encephalomyocarditis virus EMC infected in human HeLa assessed as inhibition of virus-induced cytopathic effect after 2 days by MTT assay; type: functional, organism-based; conditions: Cardiovirus A, 48 h; procedure, shortened: as §3
[10] = system: Vesicular stomatitis Indiana virus; assay: Antiviral activity against Vesicular stomatitis Indiana virus infected in human HeLa assessed as inhibition of virus-induced cytopathic effect after 2 days by MTT assay; type: functional, organism-based; conditions: 48 h
Procedure, shortened: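 CPE-inhibition assay with VSV strain Indiana (stock grown in HeLa cells) on confluent HeLa cells (DMEM/5% FBS, gentamycin) in 96-well plates. Infection at 100 CCID50 per well with 30 min adsorption at 37 °C, then the compound in DMEM/2% FBS, duplicate wells per concentration, 2 days at 37 °C. Viability read by MTT; EC50 is the concentration giving 50% protection. Mock-infected wells gave CC50.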

Structure (SMILES)	CC50 at 120 h [1] [µg/mL]	EC50 [2] [µg/mL]	EC50 [3] [µg/mL]	CC50 at 72 h [4] [µg/mL]	EC50 [5] [µg/mL]	EC50 [6] [µg/mL]	CC50 at 48 h [7] [µg/mL]	EC50 [8] [µg/mL]	EC50 [9] [µg/mL]	EC50 [10] [µg/mL]
O=c1[nH]cnc2c1ncn2[C@H]1CC[C@@H](CO)O1 [DIDANOSINE]	> 100	2.1 (≈ 8.89 µM)	11 (≈ 46.6 µM)							
Cc1cn([C@H]2C[C@H](N=[N+]=[N-])[C@@H](CO)O2)c(=O)[nH]c1=O [ZIDOVUDINE]	1.9 (≈ 7.11 µM)	0.001 (≈ 0.00374 µM)	0.007 (≈ 0.0262 µM)							
Nc1nc2c(ncn2COCCO)c(=O)[nH]1 [ACYCLOVIR]				> 10	0.8 (≈ 3.55 µM)	2.4 (≈ 10.7 µM)				
CO[C@@H]1CO[C@@H](OCC[C@@H](CC[C@@H](C)[C@H]2[C@@H](O)[C@@H](O)[C@H]3[C@@H]4C[C@H](OS(=O)(=O)[O-])[C@H]5[C@@H](O)[C@@H](O)CC[C@]5(C)[C@H]4CC[C@]23C)C(C)C)[C@H](O)[C@H]1O.[Na+] [CERTONARDOSIDE K]	> 100	> 100	> 100	> 100	97.8	82.1	57.9	> 57.9	> 57.9	> 57.9
C=C(CC[C@@H](C)[C@H]1C[C@@H](O)[C@@H]2[C@]1(C)CC[C@@H]1[C@@]3(C)CC[C@H](O)[C@H](O)[C@@H]3[C@@H](O)C[C@]12O)C(C)CO[C@@H]1OC[C@@H](O)[C@H](OS(=O)(=O)[O-])[C@H]1O[C@@H]1OC[C@@H](O)[C@H](O)[C@H]1OC.[Na+] (some centres undefined) [CERTONARDOSIDE A]	6.8	> 6.8	> 6.8	> 100	> 100	> 100	> 100	> 100	> 100	> 100
Nc1ccn([C@H]2CC[C@@H](CO)O2)c(=O)n1 [ZALCITABINE]	11 (≈ 52.1 µM)	0.1 (≈ 0.473 µM)	0.1 (≈ 0.473 µM)							
NC(=O)c1ncn([C@@H]2O[C@H](CO)[C@@H](O)[C@H]2O)n1 [RIBAVIRIN]							300 (≈ 1230 µM)	236 (≈ 968 µM)	27.2 (≈ 111 µM)	13.7 (≈ 56.1 µM)
CO[C@H]1[C@H](O[C@H]2[C@H](O[C@@H](CC[C@@H](C)[C@H]3C[C@@H](O)[C@@H]4[C@]3(C)CC[C@@H]3[C@@]5(C)CC[C@H](O)[C@H](O)[C@@H]5[C@@H](O)C[C@]34O)C(C)C)O[C@H](CO)[C@@H]2O)OC[C@@H](OC)[C@@H]1O [CERTONARDOSIDE F]	39.7 (≈ 52.2 µM)	> 39.7	> 39.7	> 100	> 100	> 100	64.8 (≈ 85.2 µM)	> 64.8	> 64.8	> 64.8
CO[C@H]1[C@H](O[C@H]2[C@H](OC[C@@H](C)[C@H](C)/C=C/[C@@H](C)[C@H]3C[C@@H](O)[C@@H]4[C@]3(C)CC[C@@H]3[C@@]5(C)CC[C@H](O)[C@H](O)[C@@H]5[C@@H](O)C[C@]34O)OC[C@@H](O)[C@@H]2OS(=O)(=O)[O-])OC[C@@H](O)[C@@H]1O.[Na+] [CERTONARDOSIDE D]	> 100	> 100	> 100	79.9	> 79.9	> 79.9	> 100	> 100	> 100	> 100
C=C(CC[C@@H](C)[C@H]1C[C@@H](O)[C@@H]2[C@]1(C)CC[C@@H]1[C@@]3(C)CC[C@H](O)C[C@@H]3[C@@H](O)C[C@]12O)C(C)CO[C@@H]1OC[C@@H](O)[C@H](OS(=O)(=O)[O-])[C@H]1O[C@@H]1OC[C@@H](O)[C@H](O)[C@H]1OC.[Na+] (some centres undefined) [CERTONARDOSIDE C]	1.4	> 1.4	> 1.4	97.5	> 97.5	> 97.5	> 100	> 100	> 100	> 100
C=C(CC[C@@H](C)[C@H]1C[C@@H](O)[C@@H]2[C@]1(C)CC[C@@H]1[C@@]3(C)CC[C@H](O)[C@H](O)[C@@H]3[C@@H](O)C[C@]12O)C(C)CO[C@@H]1OC[C@@H](O)[C@H](O)[C@H]1O[C@@H]1OC[C@@H](O)[C@H](O)[C@H]1OC (some centres undefined) [ACODONTASTEROSIDE G]	42.5 (≈ 56 µM)	> 42.5	> 42.5	> 100	86.1 (≈ 113 µM)	94.5 (≈ 125 µM)	51.5 (≈ 67.9 µM)	> 51.5	> 51.5	> 51.5
CO[C@H]1[C@H](O[C@H]2[C@H](O[C@@H](CC[C@@H](C)[C@H]3C[C@@H](O)[C@@H]4[C@]3(C)CC[C@@H]3[C@@]5(C)CC[C@H](O)[C@H](O)[C@@H]5[C@@H](OS(=O)(=O)[O-])C[C@]34O)C(C)C)O[C@H](CO)[C@@H]2O)OC[C@@H](OC)[C@@H]1O.[Na+] [CERTONARDOSIDE G]	> 100	> 100	> 100	> 100	> 100	> 100	> 100	> 100	> 100	> 100
CO[C@H]1[C@H](O[C@H]2[C@H](O[C@@H](CC[C@@H](C)[C@H]3C[C@@H](O)[C@H]4[C@@H]5C[C@H](O)[C@H]6[C@@H](O)[C@@H](O)CC[C@]6(C)[C@H]5CC[C@@]43C)C(C)C)O[C@H](CO)[C@@H]2O)OC[C@@H](OC)[C@@H]1O [CERTONARDOSIDE I]	42.5 (≈ 57.1 µM)	> 42.5	> 42.5	> 100	> 100	> 100	59.9 (≈ 80.4 µM)	> 59.9	> 59.9	> 59.9
CO[C@@H]1CO[C@@H](OCC[C@@H](CC[C@@H](C)[C@H]2[C@@H](O)[C@@H](O)[C@@H]3[C@]2(C)CC[C@@H]2[C@@]4(C)CC[C@H](O)[C@H](O)[C@@H]4[C@@H](OS(=O)(=O)[O-])C[C@]23O)C(C)C)[C@H](O)[C@H]1O.[Na+] [CERTONARDOSIDE J]	67.4	> 67.4	> 67.4	> 100	81.1	82.3	58.8	> 58.8	> 58.8	> 58.8
Nc1ccn([C@@H]2O[C@H](CO)[C@@H](O)[C@@H]2O)c(=O)n1 [CYTARABINE]				4.8 (≈ 19.7 µM)	1.6 (≈ 6.58 µM)	3 (≈ 12.3 µM)				
